Calls of active or inactive are those of the source. No cut-off for these calls is given here.
What was measured:
[1] = target: T1, Coagulation factor XII (Homo sapiens) (UniProt P00748); assay: Inhibition of human coagulation factor 12a using spectrozyme F12a as substrate at 365 uM after 10 mins by spectrophotometric analysis
T1 sequence (whole entry): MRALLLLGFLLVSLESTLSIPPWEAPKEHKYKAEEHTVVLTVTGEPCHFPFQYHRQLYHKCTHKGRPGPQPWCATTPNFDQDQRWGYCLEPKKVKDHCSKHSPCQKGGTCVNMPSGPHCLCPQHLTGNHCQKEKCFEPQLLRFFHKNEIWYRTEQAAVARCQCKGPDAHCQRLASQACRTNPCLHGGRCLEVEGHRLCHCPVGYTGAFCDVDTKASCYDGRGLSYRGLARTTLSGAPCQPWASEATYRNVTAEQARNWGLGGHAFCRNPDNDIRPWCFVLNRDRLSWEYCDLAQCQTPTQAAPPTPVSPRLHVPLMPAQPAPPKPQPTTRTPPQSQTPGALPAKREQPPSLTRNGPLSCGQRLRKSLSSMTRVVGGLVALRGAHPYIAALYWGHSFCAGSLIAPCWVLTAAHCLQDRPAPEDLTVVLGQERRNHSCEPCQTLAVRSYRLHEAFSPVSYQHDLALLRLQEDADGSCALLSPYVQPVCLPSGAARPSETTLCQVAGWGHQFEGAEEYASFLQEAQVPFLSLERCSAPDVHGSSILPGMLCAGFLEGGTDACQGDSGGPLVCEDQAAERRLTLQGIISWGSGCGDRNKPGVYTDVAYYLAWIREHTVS
Summary of the method: (§1)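 Chromogenic substrate hydrolysis screen against each coagulation protease (VIIa, IXa, Xa, XIa, XIIa), each with its appropriate substrate. Inhibitor was tested at a single concentration of 365 μM. Fractional residual activity was taken as the ratio of initial hydrolysis rates with and without inhibitor, read spectrophotometrically.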

[2] = target: T2, Coagulation factor VII (Homo sapiens) (UniProt P08709); assay: Inhibition of human coagulation factor 7a using spectrozyme 7a as substrate at 365 uM after 10 mins by spectrophotometric analysis; summary of the method: as §1
T2 sequence (whole entry): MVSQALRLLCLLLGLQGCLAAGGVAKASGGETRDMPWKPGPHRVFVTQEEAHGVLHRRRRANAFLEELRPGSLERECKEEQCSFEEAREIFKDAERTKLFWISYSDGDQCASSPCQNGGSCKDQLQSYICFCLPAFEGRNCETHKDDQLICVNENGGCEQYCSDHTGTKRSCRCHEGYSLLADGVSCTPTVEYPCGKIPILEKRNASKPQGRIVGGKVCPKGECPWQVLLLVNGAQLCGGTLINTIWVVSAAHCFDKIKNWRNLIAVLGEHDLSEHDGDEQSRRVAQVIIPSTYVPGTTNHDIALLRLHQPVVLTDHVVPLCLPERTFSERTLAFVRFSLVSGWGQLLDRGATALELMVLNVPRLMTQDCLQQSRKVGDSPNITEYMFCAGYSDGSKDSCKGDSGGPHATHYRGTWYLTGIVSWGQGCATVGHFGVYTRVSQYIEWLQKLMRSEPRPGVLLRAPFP

Prothrombin = Prothrombin (Homo sapiens, UniProt P00734); assay: Inhibition of human alpha thrombin using spectrozyme TH as substrate
Summary of the method: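 Chromogenic assay: initial rate of Spectrozyme TH hydrolysis read spectrophotometrically at pH 7.4 and 25 °C across a range of inhibitor concentrations. Fractional loss of initial rate plotted against log concentration and fitted to a logistic dose–response equation to give IC50.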

[3] = target: Coagulation factor X (Homo sapiens) (UniProt P00742); assay: Inhibition of human coagulation factor 10a using spectrozyme F10a as substrate at 365 uM after 10 mins by spectrophotometric analysis; summary of the method: as §1
Chain of Coagulation factor X (Homo sapiens) (P00742 41-179 limits assumed): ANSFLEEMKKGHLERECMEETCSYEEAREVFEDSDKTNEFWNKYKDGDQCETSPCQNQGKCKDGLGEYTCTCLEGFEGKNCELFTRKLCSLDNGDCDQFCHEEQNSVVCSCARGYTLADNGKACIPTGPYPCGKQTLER
Chain of Coagulation factor X (Homo sapiens) (P00742 235-488 limits assumed): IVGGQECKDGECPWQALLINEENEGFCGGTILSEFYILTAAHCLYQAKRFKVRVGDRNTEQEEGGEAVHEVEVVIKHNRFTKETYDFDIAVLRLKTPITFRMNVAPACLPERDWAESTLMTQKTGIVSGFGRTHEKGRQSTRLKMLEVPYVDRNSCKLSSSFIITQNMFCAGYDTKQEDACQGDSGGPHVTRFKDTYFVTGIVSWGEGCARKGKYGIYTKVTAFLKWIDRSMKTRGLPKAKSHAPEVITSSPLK

Plasma = assay: Anticoagulant activity in human plasma assessed as inhibition of Cacl2-induced coagulation after 4 mins by fibrometric analysis; assay type: functional
Summary of the method: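 Human plasma clotting times were read on a fibrometer in both prothrombin time (PT) and activated partial thromboplastin time (APTT) formats, across a range of inhibitor concentrations. Trend lines of clotting time versus concentration gave the concentration needed to double clotting time (2×PT, 2×APTT).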

[4] = target: Coagulation factor IX (Homo sapiens) (UniProt P00740); assay: Inhibition of human coagulation factor 9a using spectrozyme F9a as substrate at 365 uM after 10 mins by spectrophotometric analysis; summary of the method: as §1
Chain of Coagulation factor IX (Homo sapiens) (P00740 47-191 limits assumed): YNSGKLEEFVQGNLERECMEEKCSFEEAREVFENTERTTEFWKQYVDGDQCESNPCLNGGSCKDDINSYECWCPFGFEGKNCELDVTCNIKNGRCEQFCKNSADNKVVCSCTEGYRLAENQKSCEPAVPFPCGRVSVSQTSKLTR
Chain of Coagulation factor IX (Homo sapiens) (P00740 227-461 limits assumed): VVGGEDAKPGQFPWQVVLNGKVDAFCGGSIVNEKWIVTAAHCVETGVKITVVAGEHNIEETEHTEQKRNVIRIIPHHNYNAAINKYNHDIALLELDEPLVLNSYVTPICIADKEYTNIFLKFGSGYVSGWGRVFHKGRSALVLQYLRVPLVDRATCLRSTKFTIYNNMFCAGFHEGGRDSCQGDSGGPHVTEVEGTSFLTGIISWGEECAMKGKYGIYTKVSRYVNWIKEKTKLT

[5] = target: Coagulation factor XI (Homo sapiens) (UniProt P03951); assay: Inhibition of human coagulation factor 11a at 365 uM after 10 mins by spectrophotometric analysis; summary of the method: as §1
Chain of Coagulation factor XI (Homo sapiens) (P03951 19-387 limits assumed): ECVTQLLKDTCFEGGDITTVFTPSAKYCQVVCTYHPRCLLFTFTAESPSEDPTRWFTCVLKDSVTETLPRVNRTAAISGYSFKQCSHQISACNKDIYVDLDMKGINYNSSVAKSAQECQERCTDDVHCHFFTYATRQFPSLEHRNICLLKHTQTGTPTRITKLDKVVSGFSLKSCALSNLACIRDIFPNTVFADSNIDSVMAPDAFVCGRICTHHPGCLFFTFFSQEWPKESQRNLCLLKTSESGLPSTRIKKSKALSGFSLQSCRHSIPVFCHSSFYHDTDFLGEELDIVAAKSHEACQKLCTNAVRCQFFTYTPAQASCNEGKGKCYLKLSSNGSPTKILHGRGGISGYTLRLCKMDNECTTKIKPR
Chain of Coagulation factor XI (Homo sapiens) (P03951 388-625 limits assumed): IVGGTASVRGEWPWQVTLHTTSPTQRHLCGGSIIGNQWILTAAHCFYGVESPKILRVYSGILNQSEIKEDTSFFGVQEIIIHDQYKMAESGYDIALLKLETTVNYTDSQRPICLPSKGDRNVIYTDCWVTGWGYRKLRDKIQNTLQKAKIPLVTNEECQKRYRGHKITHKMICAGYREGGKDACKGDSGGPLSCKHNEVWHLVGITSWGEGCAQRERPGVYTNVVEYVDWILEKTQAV

Human alphaherpesvirus 1 = assay: Binding affinity to Herpes simplex virus 1 recombinant Lys25-His332-truncated His6-tagged glycoprotein D expressed in Escherichia coli measured after 3 hrs by affinity co-electrophoretic analysis

SMILES | inhibition [1] | inhibition [2] | IC50 (Prothrombin) | inhibition [3] | 2PT (Plasma) | 2aPTT (Plasma) | inhibition [4] | inhibition [5] | Activity (Human alphaherpesvirus 1)
N#Cc1c(SCC(=O)c2cccc(OS(=O)(=O)O)c2OS(=O)(=O)O)nc([N+](=O)[O-])c(C#N)c1-c1ccc(OCc2ccccc2)cc1 | > 20% | > 20% | 65.9 µM | > 20% | 606 µM | 550 µM | > 20% | Active | 
O=C(O)C1=C[C@H](O)[C@@H](OS(=O)(=O)O)[C@@H](O[C@H]2[C@H](O)[C@@H](NS(=O)(=O)O)[C@@H](O[C@H]3[C@H](O)[C@@H](OS(=O)(=O)O)[C@@H](O[C@H]4[C@H](O)[C@@H](NS(=O)(=O)O)[C@@H](O[C@H]5[C@H](O)[C@@H](OS(=O)(=O)O)[C@@H](O[C@H]6[C@H](OS(=O)(=O)O)[C@@H](NS(=O)(=O)O)[C@@H](O[C@H]7[C@H](O)[C@@H](OS(=O)(=O)O)[C@@H](O[C@H]8[C@H](O)[C@@H](NS(=O)(=O)O)[C@@H](O)O[C@@H]8COS(=O)(=O)O)O[C@H]7C(=O)O)O[C@@H]6COS(=O)(=O)O)O[C@H]5C(=O)O)O[C@@H]4COS(=O)(=O)O)O[C@H]3C(=O)O)O[C@@H]2COS(=O)(=O)O)O1 |  |  |  |  |  |  |  |  | 19 µM
O=C(Nc1ccc(OS(=O)(=O)O)cc1)c1cccc(N2C(=O)c3ccc(C(=O)Nc4ccc(OS(=O)(=O)O)cc4)cc3C2=O)c1 | > 20% | > 20% | 286 µM | > 20% |  |  | > 20% | inactive | 
